The text below walks through data of ChEMBL document CHEMBL1139250, “2,6,9-Trisubstituted purine derivatives as protein A mimetics for the treatment of autoimmune diseases” (Bioorg Med Chem Lett, 2009).

Usually pIC50 stands for −log10 of the IC50, conventionally taken in molar units.

pIC50: −log10 of the molar value. The source made the active and inactive calls. The calls are words filed in the database; no cut-off is given here.

The first experiment deals with Mus musculus. Briefly: Effect on oxazolone-induced delayed type hypersensitivity in mouse assessed as ear thickness at 50 or 150 mg/kg, po after 7 days challenged with oxazolone on day 3. It counts as functional, organism-based. Set-up: dose 150 mg/kg. An outline of the steps: (§1)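 Oxazolone DTH protocol: 50 ll oxazolone applied to the right ear surface, challenged day 3 and day 10. Ear thickness measured days 4–7 and 11–14. Compound given orally at 50 or 150 mg/kg daily from day 0 to day 13. Hydrocortisone served as comparator.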
On to `Nc1ccc(CCn2cnc3c(Nc4cccc(N)c4)ncnc32)cc1`, for which the result was Active.

A further experiment concerns Mus musculus. Briefly: Effect on oxazolone-induced delayed type hypersensitivity in mouse assessed as ear thickness at 50 mg/kg, iv after 7 days challenged with oxazolone on day 3. It counts as functional. Summed up:
(§2)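 Mice dosed intravenously with vehicle or test compound at 50 mg/kg on days 0, 1 and 2. Oxazolone (50 ll) applied to the right ear surface, first challenge day 3, second day 10. Ear thickness measured days 4–7 and 11–14; redness and crust formation also observed. Mice sacrificed day 14.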
Consider `CN(Cc1cnc2nc(N)nc(N)c2n1)c1ccc(C(=O)N[C@@H](CCC(=O)O)C(=O)O)cc1` [METHOTREXATE], for which the Activity is reported as 0.17 mm.
With `Nc1ccc(CCn2cnc3c(Nc4cccc(N)c4)ncnc32)cc1`, the Activity came out at 0.19 mm.

Another experiment deals with Rattus norvegicus. Briefly: Reduction in synovitis damage in Freund's adjuvant-induced arthritis Lewis rat model at 50 mg/kg, po after 21 days relative to control. It counts as functional. Set-up: scale not given: the % may be the effect or the level left.
With `Nc1ccc(CCn2cnc3c(Nc4cccc(N)c4)ncnc32)cc1`, the Activity stood at 30%.

In a further experiment the test system is Mus musculus. Kind of experiment: Effect on oxazolone-induced delayed type hypersensitivity in mouse assessed as ear thickness at 50 mg/kg, iv after 14 days challenged with oxazolone on day 10. It counts as functional. An outline of the steps: as §2
As to `CN(Cc1cnc2nc(N)nc(N)c2n1)c1ccc(C(=O)N[C@@H](CCC(=O)O)C(=O)O)cc1` [METHOTREXATE], the Activity was 0.46 mm.
Consider `Nc1ccc(CCn2cnc3c(Nc4cccc(N)c4)ncnc32)cc1`, for which the Activity amounted to 0.56 mm.

The test system of another experiment is Rattus norvegicus. Briefly: Reduction in synovitis damage in Freund's adjuvant-induced arthritis Lewis rat model at 25 mg/kg, iv after 21 days relative to control. Format: functional. The arrangement: scale not given: the % may be the effect or the level left. An outline of the steps:
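Female Lewis rats; arthritis induced by footpad injection of lyophilized Mycobacterium butyricum in mineral oil, monitored for 3 weeks. Intravenous dosing on days −3, −2, −1 pre-adjuvant and days 10, 11, 12 post-adjuvant; body weight recorded. Arthritis (inflammatory) index derived from joint circumference in mm via a geometric formula; incidence and severity scored.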
`CN(Cc1cnc2nc(N)nc(N)c2n1)c1ccc(C(=O)N[C@@H](CCC(=O)O)C(=O)O)cc1` [METHOTREXATE]: the Activity came to 20%.
As for `Nc1ccc(CCn2cnc3c(Nc4cccc(N)c4)ncnc32)cc1`, the Activity was found to be 25%.

A further experiment deals with Mus musculus. Briefly: Effect on oxazolone-induced delayed type hypersensitivity in mouse assessed as ear thickness at 50 or 150 mg/kg, po after 14 days challenged with oxazolone on day 10. It counts as functional, organism-based. Set-up: dose 150 mg/kg. An outline of the steps:
as §1
For `Nc1ccc(CCn2cnc3c(Nc4cccc(N)c4)ncnc32)cc1`, the result was Active.

Another experiment is filed under the species Homo sapiens. Briefly: (§3) Displacement of protein A from human IgG antibody by competitive ELISA. An outline of the steps: (§4)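 Competitive ELISA in which test compounds compete with protein A for binding to human IgG; IC50 determined in PBS.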
(In an ELISA, binding on a coated surface is turned into a signal by an enzyme label.)
With `Nc1ccc(CCn2cnc3c(Nc4cccc(N)c4)nc(NCCCCO)nc32)cc1`, the result was inactive.
Same read-out and setting: the same measure for `NCCNc1nc(Nc2cccc(N)c2)c2ncn(CCc3ccc(N)cc3)c2n1`: “inactive”; for `Nc1cccc(Nc2ncnc3c2ncn3CCc2ccc(O)cc2)c1`: “inactive”; for `Nc1ccc(CCn2cnc3c(N4CCNCC4)ncnc32)cc1`: “inactive”.
For the compound `Nc1ccc(CCn2cnc3c(NC4CCNC4)ncnc32)cc1` (configuration not stated), the result was inactive.
On to `Nc1ccc(CCn2cnc3c(Nc4cccc(N)c4)nc(F)nc32)cc1`, for which the outcome was inactive.
On to `COc1cccc(Nc2ncnc3c2ncn3CCc2ccc(N)cc2)c1`, for which the result was inactive.
As to `Nc1ccc(CCn2cnc3c(Nc4cccc(F)c4)ncnc32)cc1`, the outcome was inactive.
Still for that read-out and setting: the same measure for `Nc1ccc(CCn2cnc3c(NC4CCCC(N)C4)ncnc32)cc1` (configuration not stated): “inactive”; for `Nc1ccc(CCn2cnc3c(NCC4CCCNC4)ncnc32)cc1` (configuration not stated): “inactive”.

Biological target in the next experiment: not listed separately
The experiment is described as §3. An outline of the steps:
as §4
On to `Nc1cccc(Nc2ncnc3c2ncn3Cc2cccc(F)c2)c1`, for which the pIC50 was 5.74.
`Nc1cccc(Nc2ncnc3c2ncn3CCCOc2ccccc2)c1` had a pIC50 of 6.22.
`CC(c1cccc(F)c1)n1cnc2c(Nc3cccc(N)c3)ncnc21` (configuration not stated) gave a pIC50 of 6.70.
In the case of `Nc1ccc(Cn2cnc3c(Nc4cccc(N)c4)ncnc32)cc1`, the pIC50 was 6.70.
On to `Nc1cccc(Nc2ncnc3c2ncn3CCc2ccc(Cl)cc2)c1`, for which the pIC50 was 5.44.
Compound `COC(=O)c1ccc(Cn2cnc3c(Nc4cccc(N)c4)ncnc32)cc1` gave a pIC50 of 6.52.
Take `Nc1cccc(Nc2ncnc3c2ncn3CCc2ccccc2)c1`: the pIC50 is 5.64.
As to `Nc1cccc(Nc2ncnc3c2ncn3CCc2ccc(F)cc2)c1`, the pIC50 is 6.22.
On the same count and under the same terms, the same measure for `Nc1cccc(Nc2ncnc3c2ncn3CCOc2ccccc2)c1`: 6.70.
The compound `Nc1cccc(Nc2ncnc3c2ncn3Cc2ccc(F)cc2)c1` had a pIC50 of 5.77.
Same read-out and setting: the same measure for `Nc1ccc(CCn2cnc3c(Nc4cccc(N)c4)nc(NC4CCC4)nc32)cc1`: 5.64.
On the same count and under the same terms, the same measure for `Nc1ccc(CCn2cnc3c(Nc4cccc(N)c4)nc(N)nc32)cc1`: 4.89; for `CC(C)CNc1nc(Nc2cccc(N)c2)c2ncn(CCc3ccc(N)cc3)c2n1`: 4.66; for `CC(Nc1nc(Nc2cccc(N)c2)c2ncn(CCc3ccc(N)cc3)c2n1)c1cccc(N)c1` (configuration not stated): 4.85.
On the same count and under the same terms, the same measure for `Nc1cccc(Nc2ncnc3c2ncn3Cc2cccc(Cl)c2)c1`: 6.40; for `Nc1cccc(Nc2ncnc3c2ncn3CCc2ccc3ccccc3c2)c1`: 4.90; for `Nc1cccc(Nc2ncnc3c2ncn3CCOc2ccc(F)cc2)c1`: 6.52.
As for `Nc1ccc(CCn2cnc3c(Nc4cccc(N)c4)ncnc32)cc1`, the pIC50 was 6.00.
Still for that read-out and setting: as for `Nc1ccc(CCn2cnc3c(Nc4cccc(N)c4)nc(NC4CCCC4)nc32)cc1`, the figure is 6.70; as for `Nc1cccc(CCn2cnc3c(Nc4cccc(N)c4)ncnc32)c1`, 5.29; as for `Nc1ccc(CCn2cnc3c(Nc4cccc(N)c4)nc(NCCO)nc32)cc1`, 4.19.
Same read-out and setting: the same measure for `Nc1cccc(Nc2ncnc3c2ncn3CC2CC2)c1`: 6.40; for `Nc1ccc(CCn2cnc3c(Nc4cccc(N)c4)nc(NC4CC4)nc32)cc1`: 4.89.
As for `Nc1cccc(Nc2ncnc3c2ncn3CCc2cccc(F)c2)c1`, the pIC50 was 6.30.
Still for that read-out and setting: as for `Nc1cccc(Nc2ncnc3c2ncn3CCOc2ccc(Cl)cc2)c1`, the figure is 6.30; as for `Nc1ccc(CCn2cnc3c(Nc4cccc(N)c4)nc(NCCCCCCO)nc32)cc1`, 5.32; as for `Nc1ccc(CCn2cnc3c(Nc4cccc(N)c4)nc(NCc4ccccc4)nc32)cc1`, 5.74.
`CC(C)(C)CNc1nc(Nc2cccc(N)c2)c2ncn(CCc3ccc(N)cc3)c2n1` gave a pIC50 of 5.22.
The compound `Cc1ccc(CCn2cnc3c(Nc4cccc(N)c4)ncnc32)cc1` showed a pIC50 of 5.82.
Compound `Nc1ccc(CCn2cnc3c(Nc4cccc(N)c4)nc(NCC4CC4)nc32)cc1` gave a pIC50 of 6.22.
Still for that read-out and setting: the same measure for `CC(C)Nc1nc(Nc2cccc(N)c2)c2ncn(CCc3ccc(N)cc3)c2n1`: 5.96; for `Nc1cccc(Nc2ncnc3c2ncn3Cc2ccc(Cl)cc2)c1`: 6.30.
`Nc1ccc(CCn2cnc3c(Nc4cccc(N)c4)nc(NC4CCCCC4)nc32)cc1` showed a pIC50 of 5.05.
